Assay results from different studies.
Each line is one published result; the experiments were not run side by side. pIC50: −log10 of the molar value.
Observed: cell growth or viability

C=CC(=O)Nc1cc(Nc2nccc(-c3cn(C)c4ccccc34)n2)c(OC)cc1N(C)CCN(C)C — GI50 (BaF3; 72 h): 2.76 µM
COC1=C2C[C@@H](C)C[C@H](OC)[C@H](O)[C@@H](C)/C=C(\C)[C@H](OC(N)=O)[C@@H](OC)/C=C\C=C(/C)C(=O)NC(=C(c3ccccc3)C1=O)C2=O — pIC50 (ARPE-19; MTT): 5.08
CCCc1cc(=O)n2nc(NCc3c(F)cc(Cl)cc3F)c(C#N)c2[nH]1 — pIC50 (CAL-51; ATP luminescence; 72 h): < 4.30
COc1c2c(cc3c1OCO3)[C@]13C=C[C@H](OC)C[C@@H]1[N@](C2)C[C@H]3OC(=O)c1ccoc1 — pIC50 (PANC-1; WST-1): < 5.00
C1COCCN1.COc1ccc(/C=C\c2cc(I)c(OC)c(I)c2)cc1OP(=O)(O)O — GI50 (SF-268; SRB; 48 h): 0.054 mg/L
COc1c2c(cc3c1OCO3)[C@]13C=C[C@H](OC)C[C@@H]1[N@](C2)C[C@H]3OC(=O)c1ccco1 — pIC50 (PANC-1; WST-1): < 5.00
COC1=C2C[C@@H](C)C[C@H](OC)[C@H](O)[C@@H](C)/C=C(\C)[C@H](OC(N)=O)[C@@H](OC)/C=C\C=C(/C)C(=O)NC(=C(C)C1=O)C2=O — pIC50 (ARPE-19; MTT): < 4.70
COc1cc(C(=O)c2cc3cc(N)cc(OC)c3s2)cc(OC)c1OC — pIC50 (human Lymphocyte; MTT; 72 h): < 4.70
